Results collected from several papers.
PBRM1 BD1: Protein polybromo-1, BD1 (PBRM1, Homo sapiens, UniProt Q86U86)
PBRM1 bromodomain: Protein polybromo-1, bromodomain (PBRM1, Homo sapiens, UniProt Q86U86)
BRD2 BD1: Bromodomain-containing protein 2, BD1 (BRD2, Homo sapiens, UniProt P25440)
PBRM1 BD2: Protein polybromo-1, BD2 (PBRM1, Homo sapiens, UniProt Q86U86)

Nc1ncnc2occ(-c3ccc(NC(=O)Nc4cc(C(F)(F)F)ccc4F)cc3)c12
remaining signal (Casein kinase I isoform alpha-like (CSNK1A1L, Homo sapiens, UniProt Q8N752); cell-free assay; 20 µM): 39%

CCCOc1ccc(OC)c(F)c1C(=O)c1ccc(C(=O)N[C@@H]2CNC[C@H]2NC(=O)c2ccc3[nH]ncc3c2)cc1
remaining activity (Serine/threonine-protein kinase N2 (PKN2, Homo sapiens, UniProt Q16513); enzyme activity, inhibitor; 0.5 µM): 14%

C[S+]([O-])c1ccc(-c2nc(-c3ccncc3)c(-c3ccc(F)cc3)[nH]2)cc1 (centres unmarked)
ΔTm (PBRM1 BD1; thermal stability, DSF; 10 µM): 0.28 °C

CCCCCCN1CCCn2c1nc1c2c(=O)n(C)c(=O)n1C
inhibition (Adenosine receptor A2b (ADORA2B, Homo sapiens, UniProt P29275); ligand displacement, radioligand; 10 µM, cell membranes): 9%

O=C(O)c1cccc(NC(c2ccccc2)c2ccc3ccccc3c2O)c1 (centres unmarked)
remaining activity (CAAX prenyl protease 2 (Homo sapiens, UniProt Q9Y256); enzyme activity, inhibitor; 10 µM): < 40%

Oc1ccc(-c2nc(-c3ccncc3)c(-c3ccc(F)cc3)[nH]2)cc1
ΔTm (PBRM1 BD1; thermal stability, DSF; 10 µM): 0 °C

CCC/C=C1\CCn2c1nc(=O)c1c(Cl)cccc12
ΔTm (PBRM1 bromodomain; thermal stability, DSF; 100 µM): 11 °C

CN(C)C1CCN(CC#Cc2nn(C3CCCC3)c3nc(NCc4ccccc4)ncc23)C1 (centres unmarked)
inhibition (Tyrosine-protein kinase JAK1 (JAK1, Homo sapiens, UniProt P23458); enzyme activity, inhibitor, FRET; 1 µM): 0%

Cc1cnc(Nc2ccc(OCCN3CCCC3)cc2)nc1Nc1cccc(S(=O)(=O)NC(C)(C)C)c1
ΔTm (BRD2 BD1; thermal stability, DSF; 10 µM): 2.4 °C

CN(C)/C=C1\CCCn2c1nc(=O)c1c(Cl)cccc12
ΔTm (PBRM1 BD2; thermal stability, DSF; 100 µM): 1.44 °C

Cc1cc2c(cc1N1C(=O)c3cccc4c(Cl)ccc(c34)C1=O)n(C)c(=O)n2C
ΔTm (PBRM1 BD1; thermal stability, DSF; 10 µM): -1.1 °C

CCC(CC)CC1CCn2c1nc(=O)c1c(Cl)cccc12 (racemic)
ΔTm (PBRM1 BD2; thermal stability, DSF; 100 µM): 2.66 °C

NS(=O)(=O)c1ccc(Nc2nc(-c3ccc(F)cc3)c3ccccc3n2)cc1
remaining binding (BRD2 BD1; binding, competition with immobilised ligand; 1 µM): 4%

CCC(/C=C1\CCCn2c1nc(=O)c1c(Cl)cccc12)CC
ΔTm (PBRM1 bromodomain; thermal stability, DSF; 100 µM): 5.82 °C

Cc1oc2cc3oc(=O)c(C)c(C)c3cc2c1C
remaining activity (Aldehyde dehydrogenase, mitochondrial (ALDH2, Homo sapiens, UniProt P05091); enzyme activity, inhibitor, absorbance; 10 µM): 20.7%

CCC(/C=C1\CCn2c1nc(=O)c1c(Cl)c(Cl)ccc12)CC
ΔTm (PBRM1 bromodomain; thermal stability, DSF; 100 µM): 2.23 °C

Cc1ccc(C(=O)Nc2ccc(CN3CCN(C)CC3)c(C(F)(F)F)c2)cc1C#Cc1cnc2cccnn12
remaining activity (Receptor tyrosine-protein kinase erbB-3 (ERBB3, Homo sapiens, UniProt P21860); enzyme activity, inhibitor; 23.5 nM): 82%
